Laboratory results published in ChEMBL document CHEMBL1148947, “Prenylated benzophenones and xanthones from Hypericum scabrum” (J Nat Prod, 2004).
≈ marks a conversion by molar mass, not a printed value. Calls of active or inactive are those of the source. No cut-off for these calls is given here.

Columns and labels:
[1] = system: MCF7; experiment: Cytotoxicity against human MCF7 cells after 3 days by SRB assay; format: functional, cell-based; details: MCF7, 72 h
In short: (§1)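 Cells kept in RPMI-1640 with 25 mM HEPES, 0.25% sodium bicarbonate, 10% FBS and 100 µg/mL kanamycin. Freshly trypsinized cells seeded at 1500-7500 per well with compound diluted from DMSO stock. After 3 days, attached cells fixed with cold 50% TCA, stained with 0.4% SRB, and bound dye solubilized. Absorbance read at 562 nm. IC50 = 50% reduction relative to untreated cells. Below 50% inhibition at 20 mcg/mL, percent inhibition reported.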

[2] = system: A549; experiment: Cytotoxicity against human A549 cells after 3 days by SRB assay; format: functional, cell-based; details: A549, 72 h; in short: as §1
[3] = system: MCF7; experiment: Cytotoxicity against human MCF7 cells at 20 mcg/mL after 3 days by SRB assay; format: functional; details: for inhibition at 20 µg/mL: MCF7, 72 h; in short: as §1
[4] = system: A549; experiment: Cytotoxicity against human A549 cells at 20 mcg/mL after 3 days by SRB assay; format: functional; details: for inhibition at 20 µg/mL: A549, 72 h; in short: as §1

Compound	IC50 [1] [µg/mL]	IC50 [2] [µg/mL]	inhibition at 20 µg/mL [3] [%]	inhibition at 20 µg/mL [4] [%]	Activity [3]	Activity [4]
CC(C)=CC[C@H]1C[C@]2(CC=C(C)C)C(=O)C(C(=O)c3ccccc3)=C(O)[C@](CC=C(C)C)(C2=O)C1(C)C	10 (≈ 19.9 µM)	13.7 (≈ 27.3 µM)				
O=c1c2cc(O)ccc2oc2cccc(O)c12	19.5 (≈ 85.5 µM)	14.5 (≈ 63.5 µM)				
O=c1c2ccc(O)c(O)c2oc2cc(O)cc(O)c12	9.3 (≈ 35.7 µM)	10 (≈ 38.4 µM)				
COc1ccc(O)c2c(=O)c3cc(O)ccc3oc12	15.2 (≈ 58.9 µM)	8.5 (≈ 32.9 µM)				
O=c1c(-c2c(O)cc(O)c3c(=O)cc(-c4ccc(O)cc4)oc23)c(-c2ccc(O)cc2)oc2cc(O)cc(O)c12	> 20	> 20	26	27		
CC(C)=CCc1c(O)c(O)cc2oc3cc(O)cc(O)c3c(=O)c12	18.4 (≈ 56 µM)	18.5 (≈ 56.3 µM)				
O=c1c(O[C@@H]2OC[C@@H](O)[C@@H](O)[C@@H]2O)c(-c2ccc(O)c(O)c2)oc2cc(O)cc(O)c12	> 20	> 20	17	11		
O=c1c(O[C@@H]2O[C@@H](CO)[C@H](O)[C@H]2O)c(-c2ccc(O)c(O)c2)oc2cc(O)cc(O)c12					inactive	inactive
O=c1c(O[C@@H]2O[C@H](CO)[C@H](O)[C@H](O)[C@H]2O)c(-c2ccc(O)c(O)c2)oc2cc(O)cc(O)c12					inactive	inactive
CC(C)=CCC[C@]1(C)[C@@H](CC=C(C)C)C[C@]2(C)C(=O)[C@@]3(CC=C(C)C)O[C@]2(O)[C@]1(C(=O)C(C)C)C3=O [HYPERIBONE J]	17.8 (≈ 35.7 µM)	> 20		49		
CC(C)=CC[C@@]12C[C@H]3[C@@H](C=C(C)C)[C@@](C(=O)c4ccccc4)(C1=O)C(=O)[C@@](CC=C(C)C)(C2=O)C3(C)C [HYPERIBONE K]	10 (≈ 20 µM)	13.7 (≈ 27.4 µM)				
CC(C)=CC[C@H]1C[C@@]2(CC=C(C)C)C(=O)C(C(=O)c3ccccc3)=C(O)[C@](C)(C2=O)C1(C)C [HYPERIBONE L]	15 (≈ 33.4 µM)	9.2 (≈ 20.5 µM)				
CC(C)(O)C1Cc2c(c(O)cc3oc4cc(O)cc(O)c4c(=O)c23)O1 (centres undefined) [HYPERXANTHONE A]	> 20	> 20	27	26		
C=C(C)C(O)Cc1c(O)c(O)cc2oc3cc(O)cc(O)c3c(=O)c12 (centres undefined) [HYPERXANTHONE C]	11.2 (≈ 32.5 µM)	9.3 (≈ 27 µM)				
C=C(C)C(O)Cc1c(O)ccc2oc3cc(O)cc(O)c3c(=O)c12 (centres undefined) [HYPERXANTHONE D]	> 20	> 20	34	43		
CC1(C)CCc2c(c(O)cc3oc4cc(O)cc(O)c4c(=O)c23)O1 [HYPERXANTHONE E]	19.3 (≈ 58.8 µM)	18.5 (≈ 56.3 µM)				
O=c1cc(-c2ccc(O)c(O)c2)oc2cc(O)cc(O)c12 [LUTEOLIN]	14.3 (≈ 50 µM)	12.9 (≈ 45.1 µM)				
O=c1c(O)c(-c2cc(O)c(O)c(O)c2)oc2cc(O)cc(O)c12 [MYRICETIN]	4.7 (≈ 14.8 µM)	14.8 (≈ 46.5 µM)				
C[C@H]1O[C@@H](Oc2c(-c3cc(O)c(O)c(O)c3)oc3cc(O)cc(O)c3c2=O)[C@@H](O)[C@@H](O)[C@@H]1O [MYRICITRIN]	11.2 (≈ 24.1 µM)	> 20		13		
O=c1c(O)c(-c2ccc(O)c(O)c2)oc2cc(O)cc(O)c12 [QUERCETIN]	19.5 (≈ 64.5 µM)	> 20		21		
C[C@@H]1O[C@@H](Oc2c(-c3ccc(O)c(O)c3)oc3cc(O)cc(O)c3c2=O)[C@H](O)[C@H](O)[C@H]1O [QUERCITRIN]	> 20	> 20	18	12		
CC1(C)C=Cc2c(c(O)cc3oc4cc(O)cc(O)c4c(=O)c23)O1 [TOXYLOXANTHONE B]	> 20	> 20	17	28		
